Laboratory results from ChEMBL document CHEMBL6134787, “Fexinidazole optimization: enhancing anti-leishmanial profile, metabolic stability and hERG safety” (RSC Med Chem, 2024).

What was measured:
[1] = Cytotoxicity against mouse L929 cells assessed as inhibition of cell growth incubated for 72 hrs by MTS assay; format: toxicity, cell-based
In short: (§1)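 Cells in DMEM + 10% heat-inactivated FBS with penicillin/streptomycin at 37 °C, 5% CO2. They were seeded at 1 × 10^4/well and incubated with a concentration series for 72 h at 37 °C. Viability was read by MTS/PMS assay at 490 nm and IC50 derived.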

Leishmania braziliensis [2] = test: Antileishmanial activity against wild type Leishmania braziliensis UA847 promastigotes […] assessed as inhibition of parasite growth incubated for 72 hrs by automatic microtiter plate reader analysis; format: functional, organism-based
In short: (§2)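 Promastigotes were grown in Schneider's medium (4 mM glutamine, gentamicin, 10% heat-inactivated FBS, pH 6.9, 27 °C). Cells were seeded at 1.5 × 10^5/well and exposed to a concentration series for 72 h at 27 °C.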

Leishmania amazonensis [3] = test: Antileishmanial activity against wild type Leishmania amazonensis LV78 promastigotes […] assessed as inhibition of parasite growth incubated for 72 hrs by automatic microtiter plate reader analysis; format: functional, organism-based; in short: as §2
RAW264.7 = test: Cytotoxicity against mouse RAW264.7 cells assessed as inhibition of cell growth incubated for 72 hrs by MTS assay; format: functional, cell-based; details: RAW264.7, 72 h; in short: as §1
[4] = Metabolic stability in rat liver microsome assessed as compound remaining at 20 uM measured after 32 mins in presence of NADP and GSH by HPLC analysis; format: ADME; details: liver microsomes, read-out: Stability
In short: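 Rat liver microsomes (final 2 mg/mL) in 50 mM phosphate pH 7.4 with 0.3 mM NADP+, 5.3 mM glucose-6-phosphate, G6PDH, 10 mM MgCl2 and 5 mM EDTA. 20 μM compound added at 37 °C. Aliquots at 0, 16 and 32 min were quenched in ice-cold acetonitrile and centrifuged. HPLC peak area at 254/280 nm was expressed relative to 0 min.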

[5] = Hepatotoxicity against mouse TAMH cells assessed as cell viability at 7.8 to 125 uM incubated for 24 to 48 hrs by MTT assay; format: toxicity, cell-based; details: dose lower 7.8 µM, time lower 24 hrs, dose upper 125 µM, time upper 48 hrs, read-out: Activity
In short: (§3)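 TAMH mouse liver cells in FCS-free DMEM/F12 with 5% PANEXIN NTA, 10 mM nicotinamide and gentamicin. Seeded at 20 000/well and attached 24 h at 37 °C, 5% CO2. DMSO-diluted compounds were applied for 24 or 48 h. MTT was added for 4 h, formazan dissolved in DMSO and A570 read. Viability was background-corrected and expressed relative to DMSO controls; mean ± SD, ≥3 experiments.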

[6] = molecular target: T1, Voltage-gated inwardly rectifying potassium channel KCNH2 (Homo sapiens, UniProt Q12809); test: Inhibition of human ERG stably overexpressed in HEK293 cells incubated for 30 mins by FLIPR assay; format: toxicity, cell-based; details: human, hek293, 0.5 h; time 30 min
T1 sequence (Q12809 whole entry): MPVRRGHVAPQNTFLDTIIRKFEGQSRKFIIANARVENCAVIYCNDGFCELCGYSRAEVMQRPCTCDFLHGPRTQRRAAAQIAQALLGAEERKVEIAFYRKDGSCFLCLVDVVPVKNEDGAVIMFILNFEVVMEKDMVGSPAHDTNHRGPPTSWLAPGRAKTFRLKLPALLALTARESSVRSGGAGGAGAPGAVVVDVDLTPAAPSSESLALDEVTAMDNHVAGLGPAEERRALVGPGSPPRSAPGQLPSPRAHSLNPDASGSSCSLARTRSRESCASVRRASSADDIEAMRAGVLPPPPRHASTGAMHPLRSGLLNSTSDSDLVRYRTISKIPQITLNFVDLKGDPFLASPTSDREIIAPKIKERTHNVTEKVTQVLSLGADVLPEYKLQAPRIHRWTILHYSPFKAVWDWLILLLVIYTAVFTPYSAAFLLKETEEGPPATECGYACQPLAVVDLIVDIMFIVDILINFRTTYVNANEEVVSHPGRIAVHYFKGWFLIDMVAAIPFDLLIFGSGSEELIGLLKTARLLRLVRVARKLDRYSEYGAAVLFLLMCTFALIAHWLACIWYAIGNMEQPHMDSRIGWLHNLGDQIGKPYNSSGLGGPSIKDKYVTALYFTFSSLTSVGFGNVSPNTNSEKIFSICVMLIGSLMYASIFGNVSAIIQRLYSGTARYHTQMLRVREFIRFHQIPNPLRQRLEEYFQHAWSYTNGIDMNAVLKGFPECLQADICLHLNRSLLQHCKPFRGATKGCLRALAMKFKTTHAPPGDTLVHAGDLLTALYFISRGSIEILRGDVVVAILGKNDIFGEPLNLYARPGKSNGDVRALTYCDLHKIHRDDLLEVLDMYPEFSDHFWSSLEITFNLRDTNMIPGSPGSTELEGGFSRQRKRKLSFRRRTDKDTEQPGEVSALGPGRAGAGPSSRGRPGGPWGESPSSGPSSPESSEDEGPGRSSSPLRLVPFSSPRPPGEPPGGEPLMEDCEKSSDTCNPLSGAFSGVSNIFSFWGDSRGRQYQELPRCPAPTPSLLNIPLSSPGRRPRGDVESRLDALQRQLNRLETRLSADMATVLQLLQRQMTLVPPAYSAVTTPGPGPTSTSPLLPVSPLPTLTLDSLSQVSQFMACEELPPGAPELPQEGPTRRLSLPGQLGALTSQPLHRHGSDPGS

Leishmania donovani [7] = test: Antileishmanial activity against miltefosine resistant Leishmania donovani HU3MILR40 promastigotes […] assessed as inhibition of parasite growth incubated for 72 hrs by automatic microtiter plate reader analysis; format: functional, organism-based
In short: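 Promastigote (free parasite) assay: Schneider's Drosophila medium with 4 mM glutamine, 25 μg mL−1 gentamicin, 10% heat-inactivated FBS, pH 6.9, 27 °C. 1.5 × 10^5 promastigotes per well exposed to a concentration series for 72 h at 27 °C.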

[8] = Metabolic stability in rat liver S9 fraction assessed as compound remaining at 20 uM measured after 32 mins in presence of NADP and GSH by HPLC analysis; format: ADME, subcellular; details: read-out: Stability
In short: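 Rat liver S9 (final 4 mg/mL) in 50 mM phosphate pH 7.4 with NADPH-regenerating system (0.3 mM NADP+, 5.3 mM glucose-6-phosphate, G6PDH), 10 mM MgCl2 and 5 mM EDTA. Pre-warmed 10 min at 37 °C, then 20 μM compound and 5.5 μM GSH added. Samples taken at 0, 16 and 32 min were quenched in ice-cold acetonitrile. HPLC (254/280 nm) peak area was expressed relative to 0 min.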

hERG (KCNH2) [9] = molecular target: T2, hERG (KCNH2) (Homo sapiens, UniProt Q12809); test: Inhibition of human ERG stably overexpressed in HEK293 cells assessed as remaining activity at 25 uM incubated for 30 mins by FLIPR assay; format: toxicity, cell-based; details: HEK293 cells stably overexpressing hERG, read-out: Activity
T2 sequence (Q12809 whole entry): as above
In short: (§4)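 HEK-293 cells stably expressing hERG, seeded at 60 000/well and grown 24 h. Compounds were added in DMSO (final 0.5%) and incubated 30 min in the dark. After 20 s baseline, Tl+ stimulus (3 mM) was added and fluorescence (ex 485/em 535 nm) recorded for 2.5 min.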

Leishmania major = test: Antileishmanial activity against wild type Leishmania major FV1 promastigotes […] assessed as inhibition of parasite growth incubated for 72 hrs by automatic microtiter plate reader analysis; format: functional, organism-based; in short: as §2
Leishmania donovani [10] = test: Antileishmanial activity against wild type Leishmania donovani HU3 promastigotes […] assessed as inhibition of parasite growth incubated for 72 hrs by automatic microtiter plate reader analysis; format: functional, organism-based
[11] = Hepatotoxicity against mouse TAMH cells assessed as reduction in cell viability at 125 uM incubated for 24 hrs by MTT assay; format: toxicity, cell-based; in short: as §3
[12] = molecular target: T1, Voltage-gated inwardly rectifying potassium channel KCNH2; test: (§5) Inhibition of human ERG stably overexpressed in HEK293 cells assessed as remaining activity at 6 uM incubated for 30 mins by FLIPR assay; format: toxicity, cell-based; details: hek293, 0.5 h, 6 µM; in short: as §4
[13] = Hepatotoxicity against human HepG2 cells assessed as reduction in cell viability at 125 uM incubated for 24 hrs by MTT assay; format: toxicity, cell-based; details: hepg2, 24 h
In short: (§6)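 HEP-G2 cells in RPMI 1640 + 10% heat-inactivated FBS, penicillin/streptomycin. Seeded at 15 000/well and attached 24 h at 37 °C, 5% CO2. Compounds were serially diluted in DMSO, with 24 or 48 h exposure. MTT (2.5 mg/mL solution) was added for 4 h, formazan dissolved in DMSO and A570 read. Viability was background-corrected against DMSO-treated cell controls; mean ± SD, ≥3 experiments.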

Leishmania amazonensis [14] = test: Antileishmanial activity against wild type Leishmania amazonensis LV78 amastigotes infected in mouse peritoneal macrophage assessed as inhibition of parasite growth incubated for 72 hrs by giemsa staining based analysis; format: functional, organism-based
In short: (§7)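 Mouse peritoneal macrophages (1 × 10^5/well on coverslips, DMEM + 10% heat-inactivated FBS, penicillin/streptomycin) adhered overnight at 37 °C, 5% CO2. They were infected overnight with late-log promastigotes at a 20:1 parasite:macrophage ratio. Cells were then treated with compound for 72 h at 37 °C and Giemsa-stained. Amastigotes per 100 macrophages were counted to derive IC50; mean ± SD of 3–4 independent experiments.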

Leishmania braziliensis [15] = test: Antileishmanial activity against wild type Leishmania braziliensis UA847 amastigotes infected in mouse peritoneal macrophage assessed as inhibition of parasite growth incubated for 72 hrs by giemsa staining based analysis; format: functional, organism-based; in short: as §7
hERG (KCNH2) [16] = molecular target: T2, hERG (KCNH2); test: as §5; format: toxicity, cell-based; details: HEK293 cells stably overexpressing hERG, read-out: Activity; in short: as §4
Leishmania donovani [17] = test: Antileishmanial activity against wild type Leishmania donovani HU3 amastigotes infected in mouse peritoneal macrophage assessed as inhibition of parasite growth incubated for 72 hrs by giemsa staining based analysis; format: functional, organism-based
In short: (§8)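 Mouse peritoneal macrophages in DMEM + 10% heat-inactivated FBS, penicillin/streptomycin; 1 × 10^5 cells per well on coverslips, adhered overnight at 37 °C, 5% CO2, non-adherent cells washed off. Infected overnight with late-log promastigotes at parasite:macrophage 40:1. Compound exposure 72 h at 37 °C; Giemsa stain, amastigotes per 100 macrophages counted, IC50 derived; means ± SD of 3–4 independent experiments.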

Leishmania donovani [18] = test: Antileishmanial activity against miltefosine resistant Leishmania donovani HU3MILR40 amastigotes infected in mouse peritoneal macrophage assessed as inhibition of parasite growth incubated for 72 hrs by giemsa staining based analysis; format: functional, organism-based; in short: as §8
[19] = Selectivity ratio of IC50 for cytotoxicity against mouse peritoneal macrophage assessed as inhibition of cell growth to IC50 for antileishmanial activity against miltefosine resistant Leishmania donovani HU3MILR40 amastigotes infected in mouse peritoneal macrophage assessed as inhibition of parasite growth; format: toxicity, cell-based; details: peritoneal macrophages, read-out: Ratio IC50
[20] = Cytotoxicity against mouse peritoneal macrophage assessed as inhibition of cell growth incubated for 72 hrs by giemsa staining based analysis; format: toxicity; details: peritoneal macrophages
hERG (KCNH2) [21] = molecular target: T2, hERG (KCNH2); test: Inhibition of human ERG stably overexpressed in HEK293 cells at 100 uM incubated for 30 mins by FLIPR assay; format: toxicity, cell-based; details: HEK293 cells stably overexpressing hERG; in short: as §4
[22] = Hepatotoxicity against human HepG2 cells assessed as cell viability at 125 uM incubated for 48 hrs by MTT assay; format: toxicity, cell-based; details: hepg2, 48 h, 125 µM; in short: as §6
[23] = Hepatotoxicity against mouse TAMH cells assessed as cell viability at 125 uM incubated for 48 hrs by MTT assay; format: toxicity, cell-based; in short: as §3

Structure (SMILES) | IC50 at 72 h [1] [µM] | IC50 (Leishmania braziliensis [2]) [µM] | IC50 (Leishmania amazonensis [3]) [µM] | IC50 (RAW264.7) [µM] | remaining at 32 min, 20 µM [4] [%] | viability at up to 125 µM [5] [%] | IC25 [6] [µM] | IC50 (Leishmania donovani [7]) [µM] | remaining at 32 min, 20 µM [8] [%] | IC50 (Leishmania major) [µM] | IC50 (Leishmania donovani [10]) [µM] | also measured
CSc1ccc(OCc2nccn2C)cc1 | > 100 | > 20 | > 20 | > 91.1 | 100 | > 50 | 34.5 | > 20 | 100 | > 20 | > 20 | activity at 0.5 h, 25 µM (hERG (KCNH2) [9]): 83%
C[S+]([O-])c1ccc(OCC2Cn3cc([N+](=O)[O-])nc3O2)cc1 (racemic) | > 100 | > 20 | > 20 | > 100 | 100 | 56 | 30.1 | 7.1 | 100 | > 20 | 10.2 | Activity [11]: 58%; inhibition (INH) [12]: Not_active; Activity [13]: 40.8%
CSc1ccc(OC[C@H]2Cn3cc([N+](=O)[O-])nc3O2)cc1 | > 100 | 1.4 | 1.9 | > 95.3 | 64.7 | > 50 | 3.1 | 0.4 | 92.1 | 5.7 | 1.1 | IC50 (Leishmania amazonensis [14]): 700 nM; IC50 (Leishmania braziliensis [15]): 1000 nM; activity at 0.5 h, 6 µM (hERG (KCNH2) [16]): 46%; IC50 (Leishmania donovani [17]): 400 nM; IC50 (Leishmania donovani [18]): 600 nM; selectivity ratio [19]: > 143; IC50 at 72 h [20]: > 86 µM
CSc1ccc(CCc2ncc([N+](=O)[O-])n2CCO)cc1 | > 100 | > 20 | > 20 | > 100 | 20.5 | > 50 | 6 | > 20 | 76.8 | > 20 | > 20 | inhibition at 0.5 h, 100 µM (hERG (KCNH2) [21]): 100%
Cn1c([N+](=O)[O-])cnc1COc1ccc(S(C)(=O)=O)cc1 [FEXINIDAZOLE SULFONE] | > 100 | 5.9 | 9.4 | > 100 | 100 | > 50 | 42.2 | 5.6 | 100 | 1.7 | 3.8 | Activity [22]: Non-toxic; Activity [23]: Non-toxic
